From ChEMBL document CHEMBL1149206, “P1 and P3 optimization of novel bicycloproline P2 bearing tetrapeptidyl alpha-ketoamide based HCV protease inhibitors” (Bioorg Med Chem Lett, 2004) come the findings set out here.

What is called AUC is the area under the concentration-time curve, a measure of exposure. Read a low AUC as less exposure. The term IC50 denotes the concentration at which inhibition is half-maximal. The low end stands for higher potency, the high end for lower potency. In general, CC50 refers to the concentration giving 50% cytotoxicity. Read a high CC50 as better tolerance by the cells.

Data set [1] relates to Rattus norvegicus. The data set is described as follows: In vivo concentration in rat liver exposure 0-8 hour after oral administration 50 mg/kg. The format is ADME, organism-based. Also noted: dose 50 mg/kg, route oral. In a few lines: (§1)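 Male Sprague–Dawley rats given a single oral dose of 50 mg/kg as a suspension in a wet granulation vehicle (povidone/lactose/polysorbate). Blood was collected by orbital sinus and terminal cardiac puncture at selected times up to 8 h. Livers were perfused intracardially with saline before sampling. Plasma and liver drug concentrations were measured by LC/MS/MS.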

For data set [2], the system named is Rattus norvegicus. Description: In vivo area under curve in rat plasma exposure after oral administration 50 mg/kg. Format: ADME, organism-based. Also noted: dose 50 mg/kg, route oral. In short, it runs like this:
as §1

Data set [3] is described as follows: In vivo concentration in rat liver exposure 8 hour after oral administration 50 mg/kg. Format: ADME, organism-based. Also noted: dose 50 mg/kg, route oral. Particulars: read-out: C. In a few lines: as §1
A short description of data set [4]: In vivo concentration in rat plasma exposure at 8 hour after oral administration 50 mg/kg. The format is ADME, organism-based. Also noted: dose 50 mg/kg, route oral. Particulars: read-out: C. In short, it runs like this:
as §1

For data set [5], the target named is Kallikrein-1 (Homo sapiens) (UniProt P06870). Description: Inhibitory activity against kallikrein at 100 uM concentration; Not significant.
Kallikrein-1 (Homo sapiens), sequence (P06870 25-262 limits assumed): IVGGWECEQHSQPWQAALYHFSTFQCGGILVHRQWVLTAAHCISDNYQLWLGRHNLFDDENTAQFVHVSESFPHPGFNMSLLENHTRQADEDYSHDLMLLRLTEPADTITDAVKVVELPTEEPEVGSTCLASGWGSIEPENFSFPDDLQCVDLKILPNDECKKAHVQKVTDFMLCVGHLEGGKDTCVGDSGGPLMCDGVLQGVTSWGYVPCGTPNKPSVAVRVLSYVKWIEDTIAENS
In data set [6] the target is Prothrombin (Homo sapiens) (UniProt P00734). The data set is described as follows: Inhibitory activity against thrombin at 100 uM concentration; Not significant.
The target in data set [7] is Serine protease 1 (Homo sapiens) (UniProt P07477). Description: Inhibitory activity against trypsin at 100 uM concentration; Not significant.
Serine protease 1 (Homo sapiens), sequence (P07477 whole entry): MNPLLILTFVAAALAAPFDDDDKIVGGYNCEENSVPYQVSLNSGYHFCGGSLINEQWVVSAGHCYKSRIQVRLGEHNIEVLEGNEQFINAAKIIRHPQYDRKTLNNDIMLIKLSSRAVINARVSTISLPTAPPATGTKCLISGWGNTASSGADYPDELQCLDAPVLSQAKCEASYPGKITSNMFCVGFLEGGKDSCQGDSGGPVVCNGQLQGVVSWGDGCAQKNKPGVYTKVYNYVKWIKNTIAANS
Another data set addresses Chymotrypsinogen A (Bos taurus, UniProt P00766). The data set is described as follows: Inhibitory activity against Chymotrypsin. In a few lines: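 One of a panel of 10 human serine and cysteine proteases (elastase, chymotrypsin, trypsin, kallikrein, plasmin, thrombin, Factor Xa, cathepsins B, G and L).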
Data set [8] in a line: Ratio of the concentration of liver to that of IC50 replication was determined. The format is ADME.
A short description of data set [9]: Ratio of cytotoxicity (CC50) to that of replicon (IC50) was determined. In a few lines:
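Selectivity index: the IC50 from the XTT cytotoxicity assay in Huh-7 cells divided by the IC50 from a modified HCV subgenomic replicon assay.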
A general note: A replicon is a self-replicating genome or part of one, used to study replication in cells.

Another data set has as its system Huh-7 (Homo sapiens). The data set is described as follows: Cytotoxic activity in liver Huh-7 cells.
The nature of data set [10]: Inhibitory activity against plasmin at 100 uM concentration; Not significant.
Data set [11] has as its system Rattus norvegicus. Description: In vivo concentration in rat liver exposure 8 hour after oral administration 50 mg/kg; Below detection limit. Format: ADME, organism-based. The arrangement: dose 50 mg/kg, route oral. In a few lines:
as §1

Structures are written as SMILES. Calls of active or inactive are those of the source. No cut-off for these calls is given here. Where only a bound is given, the exact number is not on record here.

In the data set with Rattus norvegicus [1], `CC(C)[C@H](NC(=O)c1cnccn1)C(=O)N[C@H](C(=O)N1C[C@@H]2CCC[C@@H]2[C@H]1C(=O)N[C@@H](CC(F)F)C(=O)C(=O)NC1CC1)C(C)(C)C` displayed a Caverage of 3.64 µM. Besides, the AUC with Rattus norvegicus [2] was 1880 ng·h/mL. The results for the concentration at 8 h in [3] and in [4] were 0.67 µM and 40 ng/mL, respectively. The inhibition entry in data set [5], in data set [6] and in data set [7] was “inactive” in each case.

In the case of `CCC[C@H](NC(=O)[C@@H]1[C@H]2CCC[C@H]2CN1C(=O)[C@@H](NC(=O)[C@@H](NC(=O)c1cnccn1)C(C)C)C(C)(C)C)C(=O)C(=O)NC(C)CC` (stereo partly drawn), the Caverage in the data set on Rattus norvegicus [1] worked out at 14 µM. Besides, the AUC in the data set on Rattus norvegicus [2] worked out at 22300 ng·h/mL. Moreover, the concentration at 8 h in data set [3] is 8.68 µM; in data set [4] it was 920 ng/mL. The same compound registered an IC50 against Chymotrypsinogen A of more than 100 µM. For the same compound, the inhibition result in data set [5], in data set [6], in data set [7] and in data set [10] was “inactive” throughout. Moreover, the results for the Ratio in data set [8] and in [9] were 4 and more than 29, respectively. In the data set on Huh-7 (Homo sapiens), this compound returned a CC50 of more than 100 µM.

Take `CCC[C@H](NC(=O)[C@@H]1[C@H]2CCC[C@H]2CN1C(=O)[C@@H](NC(=O)[C@@H](NC(=O)c1cnccn1)C(C)C)C(C)(C)C)C(=O)C(=O)NC1CC1`: the Caverage in the data set on Rattus norvegicus [1] turned out to be 16 µM. In the data set on Rattus norvegicus [2], this compound had an area under the curve (AUC) of 25800 ng·h/mL. Besides, the concentration at 8 h in [3] is 3.67 µM; in data set [4], 520 ng/mL. Further, at Chymotrypsinogen A, the IC50 is more than 100 µM. The inhibition result in data set [5], in [6] and in [7] was “inactive” in each case.

For `CC(C)[C@H](NC(=O)c1cnccn1)C(=O)N[C@H](C(=O)N1C[C@@H]2CCC[C@@H]2[C@H]1C(=O)N[C@@H](CC(F)F)C(=O)C(=O)N[C@@H](C)c1ccccc1)C(C)(C)C`, the Ratio in data set [9] was more than 159. Besides, the CC50 with Huh-7 (Homo sapiens) was more than 100 µM.

Regarding `CCC(C)NC(=O)C(=O)[C@H](CC(F)F)NC(=O)[C@@H]1[C@H]2CCC[C@H]2CN1C(=O)[C@@H](NC(=O)[C@@H](NC(=O)c1cnccn1)C(C)C)C(C)(C)C` (stereo partly drawn), in [9], the Ratio was more than 38. In addition, in the data set on Huh-7 (Homo sapiens), the half-maximal cytotoxic concentration (CC50) was more than 100 µM.

On to `CC(C)[C@H](NC(=O)c1cnccn1)C(=O)N[C@H](C(=O)N1C[C@@H]2CCC[C@@H]2[C@H]1C(=O)NC(CC(F)F)C(=O)C(=O)NC1CC1)C(C)C` (stereo partly drawn), for which, in the data set with Rattus norvegicus [1], the Caverage result was “</- 0.88 uM”. This compound also displayed an AUC in the data set with Rattus norvegicus [2] of 145 ng·h/mL. Besides, the C entry in the data set with Rattus norvegicus [11] is listed as “Below detection limit”. Besides, the concentration at 8 h in data set [4] turned out to be 20 ng/mL. In addition, the Ratio result in data set [8] is “<= 0.23”; in data set [9], more than 26. In the data set on Huh-7 (Homo sapiens), this compound gave a CC50 of more than 100 µM.

On to `CC(C)[C@H](NC(=O)c1cnccn1)C(=O)N[C@H](C(=O)N1C[C@@H]2CCC[C@@H]2[C@H]1C(=O)N[C@@H](CC(F)F)C(=O)C(=O)N[C@@H](C)c1ccccc1)C(C)C`, for which the Ratio in [9] is more than 110. The CC50 in the data set with Huh-7 (Homo sapiens) is more than 100 µM.

For `CCCC(NC(=O)[C@@H]1[C@H]2CCC[C@H]2CN1C(=O)[C@@H](NC(=O)[C@@H](NC(=O)c1cnccn1)C(C)C)C(C)C)C(=O)C(=O)NC1CC1` (stereo partly drawn), the Caverage in the data set on Rattus norvegicus [1] worked out at 6.29 µM. For the same compound, the AUC in the data set with Rattus norvegicus [2] was found to be 2860 ng·h/mL. The inhibition entry in data set [5], in data set [6] and in [7] was “inactive” in each case.

As for `CCC[C@H](NC(=O)[C@@H]1[C@H]2CCC[C@H]2CN1C(=O)[C@@H](NC(=O)[C@@H](NC(=O)c1cnccn1)C(C)C)C(C)(C)C)C(=O)C(=O)N[C@@H](C)c1ccccc1`, the inhibition entry in [5], in [6] and in data set [7] was “inactive” in each case.
